Screening data deposited in PubChem by Sanford-Burnham Center for Chemical Genomics.
bIAP inhibitor: bovine intestinal alkaline phosphatase inhibitors, primary screen, selectivity assay for TNAP inhibitor project, biochemical, bovine IAP, CDP-star luminescence; 190,000 tested, under 10 active; inhibition, % at 20 µM; purified bovine IAP, 30 min; AID 1019, 2008;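 active = over 50% inhibition of intestinal alkaline phosphatase at 20 µM in the single-dose screen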
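test system = bovine IAP enzyme | medium = DEA buffer 100 mM, pH 9.8, with MgCl2 1.0 mM, ZnCl2 0.02 mM | detection = luminescence | dosing = single compound dose of 20 µM, 2% DMSO final | incubation = 30 min reaction at room temperature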
bIAP activator: bovine intestinal alkaline phosphatase activators, primary screen, biochemical, bovine IAP, CDP-star luminescence; alkaline phosphatase, intestinal [Bos taurus]; purified bovine IAP, 30 min; stronger effect = higher value; fold of DMSO-control signal, blank-subtracted; activation factor at 20 µM; hit rate 0.17% among 200,000; AID 1016, 2008;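 active = activation factor of 2 or more at 20 µM, a signal rise over negative controls twice the positive control's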
mIAP block: inhibitors of mouse IAP, primary screen, biochemical, luminescence, uHTS | purified mouse IAP, CDP-Star luminescence, 30 min | inhibition, % at 10 µM | hit rate 0.2% among 330,000 | AID 2806, 2010;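 active = inhibition of at least 40% at 10 µM in the primary screen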;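 also: plate controls were DMSO with enzyme for no effect and no enzyme wells for full effect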
hIAP inh: human IAP inhibitors, primary screen, biochemical, luminescence, uHTS; Intestinal-type alkaline phosphatase (Homo sapiens), P09923; purified IAP, CDP-Star luminescence, 30 min; inhibition, % at 10 µM; hit rate 0.12% among 330,000;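 active = inhibition reaching a set limit with compound at 10 µM in the primary screen, cut at about 35% in these data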;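 also: plate controls were DMSO wells with enzyme for no effect and no-enzyme buffer wells for full effect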
Target sequence (P09923 whole entry, looked up): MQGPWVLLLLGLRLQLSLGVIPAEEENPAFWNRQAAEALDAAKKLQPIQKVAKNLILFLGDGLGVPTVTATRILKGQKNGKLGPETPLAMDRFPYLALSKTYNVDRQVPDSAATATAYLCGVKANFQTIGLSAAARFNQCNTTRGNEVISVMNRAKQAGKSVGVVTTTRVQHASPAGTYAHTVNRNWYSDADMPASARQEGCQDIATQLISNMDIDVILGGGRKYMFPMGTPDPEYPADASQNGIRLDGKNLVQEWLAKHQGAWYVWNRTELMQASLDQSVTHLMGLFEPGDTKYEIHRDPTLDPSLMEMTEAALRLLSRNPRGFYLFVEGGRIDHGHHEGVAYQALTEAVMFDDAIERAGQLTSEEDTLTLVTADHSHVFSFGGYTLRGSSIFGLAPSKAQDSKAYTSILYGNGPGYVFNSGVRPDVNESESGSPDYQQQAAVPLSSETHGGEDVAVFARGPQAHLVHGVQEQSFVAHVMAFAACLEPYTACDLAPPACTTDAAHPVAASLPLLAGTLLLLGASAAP
mIAP activ: activators of mouse IAP, primary screen, biochemical, luminescence, uHTS | intestinal alkaline phosphatase [Mus musculus] | hit rate 0.24% among 330,000 | activation factor at 10 µM | AID 2805, 2010 | muIAP, CDP-Star luminescence, 30 min; stronger effect = higher value; 1 = vehicle-only enzyme signal, 0 = enzyme-free wells;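 active = activation factor of at least 2 at 20 µM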
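Assay system: mouse IAP enzyme / Compound: DMSO-dissolved test compounds / Timing: 30 min, room temperature / Measured by: luminescence from enzymatic CDP-Star hydrolysis / Control set: DMSO-only wells, enzyme-free buffer wells as negative control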
hIAP activ: human IAP activators, primary screen, biochemical, luminescence, uHTS; Intestinal-type alkaline phosphatase (Homo sapiens), P09923; hit rate 0.16% among 330,000; purified human IAP, CDP-Star luminescence, 30 min; stronger effect = higher value; 1 = vehicle-only enzyme, 0 = enzyme-free background; activation factor at 10 µM;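 active = activation factor of the enzyme at least 2-fold when tested at 20 µM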
mIAP inh confirm: inhibitors of mouse IAP, confirmation, biochemical, luminescence, single concentration; shares compounds with mIAP block; inhibition, % at 10 µM; hit rate 4.7% among 11,000; AID 434971, 2010; purified mouse IAP, CDP-Star luminescence, 30 min;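 active = inhibition of at least 40% at 10 µM in either of the two replicates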;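 also: plate controls were DMSO wells with enzyme for no effect and buffer wells lacking enzyme for full effect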
Active calls of the source: *; i = inactive; . = not tested or not shown. Hits are enriched below; roughly 0.79% of the tested compounds scored in any of these assays.

SMILES	bIAP inhibitor	bIAP activator	mIAP block	hIAP inh	mIAP activ	hIAP activ	mIAP inh confirm
Cc1cc(C)cc(NC(=O)NCc2c(-c3ccccc3)noc2C)c1	.	.	-370	-4	4.7*	1	-173
Oc1cc2c(cc1O)C1c3ccc(O)c(O)c3OCC1(O)C2 (configuration not stated)	48	0.5	74*	6	0.26	0.94	64*
COc1ccc(NC(=O)Nc2ccc3c(c2)C(=O)N([C@H](C)CO)C[C@H](C)[C@@H](CN(C)S(=O)(=O)c2ccc(F)cc2)O3)cc1	.	.	-185	4	2.9*	0.96	-101
O=C(Nc1ccc(Br)cc1)NC1CCCCCCC1	.	.	-399	-6	5*	1.1	-174
COc1ccc(C(=O)C2CCCN(C(=O)c3cc(C4CC4)[nH]n3)C2)c(C)c1 (configuration not stated)	.	.	4	-7	0.96	1.1	.
Cc1onc(-c2ccccc2)c1CNC(=O)Nc1ccc(C(F)(F)F)cc1	.	.	-306	-23	4.1*	1.2	-99
Cc1ccc(NC(=S)NC(NC(=O)c2ccccc2C)C(Cl)(Cl)Cl)c(C)c1 (configuration not stated)	-5	1	-212	-16	3.1*	1.2	-211
O=C1/C(=C/c2ccc(O)c([N+](=O)[O-])c2)SC(=S)N1Cc1ccccc1	42	0.6	26	-2	0.73	1	.
O=C(CCN1C(=O)/C(=C/c2ccco2)SC1=S)Nc1ccc(C(=O)O)c(O)c1	.	.	62*	-4	0.39	1	78*
Cc1ccc(N(C)C(=O)c2cc(S(=O)(=O)N3CCCC3)cn2C)cc1	.	.	-4	5	1	0.95	.
O=[N+]([O-])c1ccccc1NC(=S)N/N=C/c1ccc(O)c(O)c1	18	0.8	75*	13	0.25	0.87	72*
O=C(N/N=C/c1ccc(F)cc1)c1cc(-c2ccccn2)nc2ccccc12	.	.	13	4	0.87	0.96	.
C/C(=N\NC(=O)c1ccc2c(c1)OCO2)c1ccc(NC(=O)CCCC(=O)O)cc1	.	.	-6	-4	1.1	1	.
COc1ccc(CCNC(=O)COC(=O)c2cncc(Br)c2)cc1OC	.	.	-1	2	1	0.98	.
CN(N=Nc1ccc([N+](=O)[O-])cc1)c1ccccc1	6	0.9	19	15	0.81	0.85	.
CCN1C(=O)/C(=C2\SC(=S)N(NC(=O)c3cccnc3)C2=O)c2ccccc21	.	.	49*	-18	0.51	1.2	64*
C#CCOCCOCCOCCNc1nc(N2CCN(C(=O)CCCCCCCCCCNC(=O)[C@H]([C@@H](C)CC)n3cc(CCCCCN)nn3)CC2)nc(N2CCN(C(=O)CCCCCCCCCCNC(=O)[C@@H]([C@H](C)CC)n3cc(CCCCCN)nn3)CC2)n1	.	.	i	3	6.6*	0.97	i
O=C(Nc1ccc(-n2ccc(C(F)(F)F)n2)cc1)Nc1cccc(Cl)c1	.	.	-178	-2	2.8*	1	-92
CC(/C=C/c1ccccc1)=N\Nc1nc2c(c(=O)[nH]c(=O)n2C)n1CCO	.	.	9	12	0.91	0.88	.
COc1ccc(-n2nnnc2SCC(=O)Nc2cccc(O)c2)cc1	.	.	0	-8	1	1.1	.
CC(C)c1ccc(C(=O)COC(=O)C(O)c2ccccc2)cc1 (configuration not stated)	.	.	6	2	0.94	0.98	.
Cn1cc(CN2CCC(n3nccc3NC(=O)CCOc3ccccc3)CC2)cn1	.	.	-14	-26	1.1	1.3	.
Cc1nc2cc(NCc3nc4ccccc4n3Cc3ccccc3)ccc2n1C	-53	1.5	-1	-16	1	1.2	.
Cc1ncoc1C(=O)Nc1ccc2c(c1)OCCO2	5	0.9	8	16	0.92	0.84	.
O=C(Nc1nc(-c2ccco2)c(-c2ccco2)s1)c1c(F)cccc1Cl	.	.	70*	16	0.3	0.84	72*
SMILES	bIAP inhibitor	bIAP activator	mIAP block	hIAP inh	mIAP activ	hIAP activ	mIAP inh confirm
CCN(Cc1ccccc1)C(=O)C1CCN(S(=O)(=O)c2ccc3c(c2)OCCO3)CC1	.	.	0	-31	1	1.3	.
O=C(N/N=C/c1ccc([N+](=O)[O-])o1)c1ccccc1NS(=O)(=O)c1cccs1	.	.	53*	-17	0.47	1.2	62*
CCCN1C=CC(=CC=C(C#N)C#N)C=C1	.	.	30	11	0.7	0.89	.
CNC[C@H]1Oc2ccc(NC(=O)Nc3ccc(OC)cc3)cc2C(=O)N([C@@H](C)CO)C[C@H]1C	.	.	-199	-4	3*	1	-123
COc1ccccc1CNC(=O)C1CCC(CNS(=O)(=O)c2ccccc2)CC1 (configuration not stated)	.	.	0	-1	1	1	.
COc1ccc(C(C)NC(=S)NCc2ccc(F)cc2)cc1 (configuration not stated)	.	.	-33	5	1.3	0.95	.
Cc1cc(OCC(=O)N2CCc3ccccc3C2)c(C)cc1Br	.	.	-2	11	1	0.89	.
CCCCCCNC(=O)N[C@@H](C(=O)NCCC[C@H]1CN2C(=NC[C@@H]2Cc2ccccc2)N1CCc1cccc(OC)c1)C(C)C	.	.	-231	-11	3.3*	1.1	-211
COC(=O)c1cc(O)cc(OC)c1Oc1cc(C)cc(O)c1C(=O)O	.	.	53*	5	0.47	0.95	67*
CCN(CC)C(=O)c1ccc(/C=C/c2c[nH]c3ccccc23)[n+](C)c1	0	1	10	-2	0.9	1	.
CCOC(=O)c1ccc(N2CCN(c3ccccc3F)CC2)c(NC(=O)Nc2ccccc2)c1	3	1	i	-42	6.6*	1.4	-214
Cc1ccc(/C=C2\SC(=S)N(/N=C/c3cc([N+](=O)[O-])ccc3O)C2=O)o1	0	1	82*	18	0.18	0.81	86*
O=C(Nc1ccc(F)cc1)Nc1cc(OCC(F)(F)F)cc(OCC(F)(F)F)c1	29	0.7	-356	-34	4.6*	1.3	-111
CCn1c(CNc2nc3ccccc3n2C(C)C)nc2ccccc21	-210	3.1*	-100	-21	2*	1.2	-97
